Measured values: ChEMBL document CHEMBL3526146, “In vitro and in vivo metabolism and pharmacokinetics of BMS-562086, a potent and orally bioavailable corticotropin-releasing factor-1 receptor antagonist” (Drug Metab Dispos, 2012)

Experiments:
Liver microsome [1] = test: Drug metabolism in human liver microsomes assessed as BMS-572273 metabolite level at 100 uM after 1 hr in presence of NADPH; assay type: ADME
How it was run: (§1)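 Liver microsomes (1 mg/ml protein) in 100 mM phosphate buffer with 100 µM test compound. Reaction started by adding NADPH (1 mM), then run at 37°C for 1 h in a shaking water bath, in duplicate. Controls lacked microsomal protein or NADPH; 7-ethoxycoumarin (100 µM) was the positive control. Metabolites identified by LC/MS/MS.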

[2] = Drug metabolism in bile duct-cannulated Sprague-Dawley rat urine assessed as DPH-124921metabolite level at 30 mg/kg, po after 12 hrs by LC-MS/MS analysis; assay type: ADME, organism-based; parameters: dose 30 mg/kg, route oral; conditions: in vivo
How it was run: (§2)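 Male bile-duct-cannulated Sprague-Dawley rats (n=3), fasted overnight, received 30 mg/kg by gavage in 0.5% methylcellulose. Urine and bile were collected 0-12 h and pooled by equal percentage weight across animals, then centrifuged. Supernatants were profiled by LC/MS/MS. Bile was also treated with β-glucuronidase in pH 4.8 acetate buffer, 37°C, 16 h.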

Liver microsome [3] = test: Drug metabolism in human liver microsomes at 100 uM after 1 hr in presence of NADPH; assay type: ADME; how it was run: as §1
[4] = Drug metabolism in mouse liver microsomes at 100 uM after 1 hr in presence of NADPH; assay type: ADME; how it was run: as §1
Liver microsome [5] = test: Detection of compound level in human liver microsomes treated with 100 uM of BMS-562086 after 1 hr by LC-MS/MS analysis
[6] = Drug metabolism in beagle dog hepatocytes assessed as DPH-123554 metabolite level at 25 uM after 3 hrs by LC-MS/MS analysis; assay type: ADME, cell-based, Canis lupus familiaris, Hepatocyte
How it was run: (§3)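 Mouse, rat, dog, monkey and human hepatocytes (trypan blue viability checked) at 1.0×10^6 cells/ml in Krebs-Henseleit buffer were incubated with 25 µM compound, in duplicate. Conditions were 37°C, 95/5 O2/CO2, orbital shaking, 3 h. 7-Ethoxycoumarin and 7-hydroxycoumarin (100 µM) served as positive controls, with a cell-free negative control. Reactions were quenched with ice-cold acetonitrile, then sonicated and centrifuged; supernatants were analysed by LC/MS/MS.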

[7] = Detection of compound level in mouse liver microsomes treated with BMS-562086 by LC-MS/MS analysis
[8] = Detection of compound level in cynomolgus monkey cryopreserved hepatocytes treated with 25 uM of BMS-562086 after 3 hrs by LC-MS/MS analysis; assay type: ADME, cell-based, Macaca fascicularis, Hepatocyte; how it was run: as §3
Liver microsome [9] = test: Drug metabolism in dog liver microsomes at 100 uM after 1 hr in presence of NADPH; assay type: ADME, Canis lupus familiaris; how it was run: as §1
[10] = Drug metabolism in human cryopreserved hepatocytes assessed as BMS-572273 metabolite level at 25 uM after 3 hrs by LC-MS/MS analysis; assay type: ADME, cell-based, Hepatocyte
How it was run: (§4)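 Hepatocytes checked for viability by trypan blue exclusion, then diluted in Krebs-Henseleit buffer to 1.0 × 10^6 cells/ml. Incubated in duplicate with 25 µM compound at 37°C for 3 h on an orbital shaker (80 rpm) under 95/5 O2/CO2. Negative control had no cells. Stopped with ice-cold acetonitrile, sonicated, centrifuged; supernatant analysed by LC/MS/MS.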

[11] = Detection of compound level in beagle dog hepatocytes treated with 25 uM of BMS-562086 after 3 hrs by LC-MS/MS analysis; assay type: ADME, cell-based, Canis lupus familiaris, Hepatocyte; how it was run: as §3
[12] = Drug metabolism in mouse liver microsomes assessed as BMS-572273 metabolite level at 100 uM after 1 hr in presence of NADPH; assay type: ADME; how it was run: as §1
Liver microsome [13] = test: Drug metabolism in dog liver microsomes assessed as BMS-572273 metabolite level at 100 uM after 1 hr in presence of NADPH; assay type: ADME, Canis lupus familiaris
How it was run: (§5)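 Mouse, rat, dog, monkey and human liver microsomes (1 mg/ml protein) were incubated with 100 µM compound in 100 mM phosphate buffer. Reactions were started with 1 mM NADPH and run 1 h at 37°C in duplicate. Controls lacked protein or NADPH, plus a 7-ethoxycoumarin (100 µM) positive control. Metabolites were identified by LC/MS/MS.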

[14] = Drug metabolism in beagle dog hepatocytes assessed as DPH-124921 metabolite level at 25 uM after 3 hrs by LC-MS/MS analysis; assay type: ADME, cell-based, Canis lupus familiaris, Hepatocyte; how it was run: as §3
Hepatocyte = test: Detection of compound level in human cryopreserved hepatocytes treated with 25 uM of BMS-562086 after 3 hrs by LC-MS/MS analysis; assay type: ADME, cell-based; how it was run: as §3
[15] = Drug metabolism in cynomolgus monkey liver microsomes assessed as DPH-124921 metabolite level at 100 uM after 1 hr in presence of NADPH; assay type: ADME, Macaca fascicularis; how it was run: as §5
[16] = Drug metabolism in rat hepatocytes assessed as DPH-124921 metabolite level at 25 uM after 3 hrs by LC-MS/MS analysis; assay type: ADME, cell-based, Hepatocyte; how it was run: as §4
[17] = Drug metabolism in bile duct-cannulated Sprague-Dawley rat urine assessed as BMS-572273 metabolite level at 30 mg/kg, po after 12 hrs by LC-MS/MS analysis; assay type: ADME, organism-based; parameters: dose 30 mg/kg, route oral; conditions: in vivo; how it was run: as §2
[18] = AUC (infinity) in chimpanzee at 1 mg/kg, po; assay type: ADME, organism-based, Pan troglodytes; parameters: dose 1 mg/kg, route oral, time infinity; conditions: plasma
How it was run: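 Two fasted male chimpanzees (58, 72 kg) received 1 mg/kg orally as a suspension in 0.5% methylcellulose/orange drink with 1% Tween 80 (1:1). Blood was sampled 0-96 h post-dose. Plasma was assayed by validated LC/MS/MS (LLOQ 1.00 ng/ml). Noncompartmental analysis gave AUC(INF) by the mixed log-linear trapezoidal method, with Cmax observed directly; values are mean (min, max).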

[19] = Drug metabolism in rat hepatocytes assessed as decrease of compound level at 25 uM after 3 hrs by HPLC analysis; assay type: ADME, cell-based, Hepatocyte; conditions: read-out: Drug metabolism
[20] = Oral bioavailability in beagle dog at 5 mg/kg; assay type: ADME, organism-based, Canis lupus familiaris; conditions: in vivo
How it was run: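 Male beagle dogs (n=3), one-way IV/PO crossover with a one-week washout, fasted about 15 h before and 4 h after dosing. IV dose of 1 mg/kg as a saphenous bolus in N,N-dimethylacetamide:propylene glycol:water (1:7:2); PO dose of 5 mg/kg by gavage in 0.5% methylcellulose. Plasma sampled 0–96 h and assayed by LC/MS/MS (LLOQ 1.00 ng/ml). Noncompartmental analysis; CL = dose/AUC(INF) after IV; F from dose-normalized AUC ratio.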

[21] = Drug metabolism in beagle dog hepatocytes assessed as 7-hydroxycoumarin formation at 25 uM after 3 hrs by HPLC analysis; assay type: ADME, cell-based, Canis lupus familiaris, Hepatocyte
[22] = Tmax in chimpanzee at 1 mg/kg, po; assay type: ADME, organism-based, Pan troglodytes; parameters: dose 1 mg/kg, route oral; conditions: in vivo
How it was run: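 Two male chimpanzees (58 and 72 kg), fasted overnight, dosed orally at 1 mg/kg as a suspension in 0.5% aqueous methylcellulose/Tang orange juice with 1% Tween 80 (1:1). Plasma sampled 0-96 h, parent measured by validated LC/MS/MS. Tmax taken from observed data by noncompartmental analysis; reported as median (min, max).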

| Structure (SMILES) | Drug metabolism (Liver microsome [1]) | Drug metabolism (Liver microsome [3]) | Drug metabolism [4] | Drug metabolism (Liver microsome [5]) | Drug metabolism [6] | Drug metabolism [7] | Drug metabolism [8] | Drug metabolism (Liver microsome [9]) | Drug metabolism [10] | Drug metabolism [11] | Drug metabolism [12] | Drug metabolism (Liver microsome [13]) | Drug metabolism [14] | Drug metabolism (Hepatocyte) | Drug metabolism [15] | Drug metabolism [16] | other results |
| --- | --- | --- | --- | --- | --- | --- | --- | --- | --- | --- | --- | --- | --- | --- | --- | --- | --- |
| COc1ccc(-c2c(C)nn3c(N)nc(C)nc23)c(C)n1 | metabolite_detected | metabolite_detected | metabolite_detected | metabolite_detected | metabolite_detected | metabolite_detected | metabolite_detected | metabolite_detected | metabolite_detected | metabolite_detected | metabolite_detected | metabolite_detected | metabolite_detected | metabolite_detected | metabolite_detected | metabolite_detected | Drug metabolism [2]: metabolite_detected |
| COc1ccc(-c2c(C)nn3c(O)nc(C)nc23)c(C)n1 | metabolite_detected | metabolite_detected | metabolite_detected | metabolite_detected | metabolite_detected | metabolite_detected | metabolite_detected | metabolite_detected | metabolite_detected | metabolite_detected | metabolite_detected | metabolite_detected | metabolite_detected | metabolite_detected | metabolite_detected | metabolite_detected | Drug metabolism [17]: metabolite_detected |
| CC[C@@H](C)Nc1nc(C)nc2c(-c3ccc(OC)nc3C)c(C)nn12 [PEXACERFONT] | metabolite_detected | metabolite_detected | metabolite_detected | metabolite_detected | metabolite_detected | metabolite_detected | metabolite_detected | metabolite_detected | metabolite_detected | metabolite_detected | metabolite_detected | metabolite_detected | metabolite_detected | metabolite_detected | metabolite_detected | metabolite_detected | AUC(0-inf) [18]: 13.9 µM·h; metabolised at 3 h, 25 µM [19]: 68%; bioavailability [20]: 58.8%; Drug metabolism [21]: metabolite_detected; Tmax [22]: 2 h |
| CC[C@@H](C)Nc1nc(C)nc2c(-c3ccc(O)nc3C)c(C)nn12 | metabolite_detected | metabolite_detected | metabolite_detected | metabolite_detected | metabolite_detected | metabolite_detected | metabolite_detected | metabolite_detected | metabolite_detected | metabolite_detected | metabolite_detected | metabolite_detected | metabolite_detected | metabolite_detected | metabolite_detected | metabolite_detected | – |
